Assay outcomes (PubChem)
This is a sample that favours compounds with a hit; in the whole collection about 3% have one here.
CHRM4 agonist: agonists of human muscarinic M4 receptor (CHRM4); P08173; CHO-K1 hM4/Gqi5, Fluo-8 calcium fluorescence; vehicle 0%, full acetylcholine response 100%; 360,000 tested, 0.14% active; AID 624127; activation, % at 3 µM;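 active = activation above the run mean over all test wells plus 3 SD, cut at about 32% in these data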;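 also: peak over basal fluorescence ratio per well then scaled between controls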
CHRM4 PAM: positive allosteric modulators of human muscarinic M4 receptor. P08173. CHO-K1 hM4/Gqi5, Fluo-8 calcium fluorescence, ACh EC20; 0% = ACh EC20, 100% = maximal ACh. activation, % at 3 µM. 360,000 tested, 0.4% active;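 active = activation above its plate's cutoff, the mean activation of sample wells plus 3 SD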
TAAR1 antag: human TAAR1 antagonism. Q96RJ0. CHO RD-HGA16 TAAR1, Fluo-8 calcium fluorescence, antagonist. inhibition, % at 3 µM. 360,000 tested, 1.5% active. AID 624466;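 active = inhibition above a per-plate cutoff, the mean inhibition of test compounds on that plate plus 3 SD, cut at about 49% in these data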
Target sequence (Q96RJ0 whole entry, looked up): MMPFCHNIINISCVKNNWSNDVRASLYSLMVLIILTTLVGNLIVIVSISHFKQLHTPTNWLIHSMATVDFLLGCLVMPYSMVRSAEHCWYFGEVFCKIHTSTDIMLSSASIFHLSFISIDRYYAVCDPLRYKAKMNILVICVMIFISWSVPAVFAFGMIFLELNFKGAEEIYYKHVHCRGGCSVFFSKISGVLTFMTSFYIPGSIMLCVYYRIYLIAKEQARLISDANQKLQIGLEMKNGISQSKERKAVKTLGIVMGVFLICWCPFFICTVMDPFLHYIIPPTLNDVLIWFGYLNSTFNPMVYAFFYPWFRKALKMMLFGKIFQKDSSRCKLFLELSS
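test system = CHO RD-HGA16 cells bearing hTAAR1 | replication = singlicate | controls = DMSO-only wells and EC80 β-PEA-stimulated wells | reagent = EC80 β-phenethylamine stimulus | read-out basis = percent inhibition of PEA-evoked calcium signal, max/basal emission ratio | schedule = seeding 17-24 h prior, 75-min 37 °C, 30-min RT dye loading | signal = kinetic Fluo-8 calcium fluorescence measurement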
CHRM4 antagonist: antagonists of human muscarinic M4 receptor (CHRM4); P08173; CHO-hM4 cells, ACh EC80, Fluo-8 calcium fluorescence; inhibition, % at 3 µM; 360,000 tested, 0.73% active; AID 624125;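 active = inhibition above its plate's cutoff, the mean inhibition of sample wells plus 3 SD, cut at about 27% in these data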
TAAR1 ag: agonists of human TAAR1. 360,000 tested, 0.99% active. activation, % at 3 µM. CHO RD-HGA16 TAAR1, Fluo-8 calcium fluorescence; vehicle wells 0%, saturating PEA agonist 100%;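 active = activation above the mean activation of all test compounds in the run plus 3 SD, cut at about 38% in these data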
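Test system: RD-HGA16 (CHO) cells co-expressing Gα16 and hTAAR1 | Doses: Single dose, 3 µM | Schedule: 17-24 h seeding, 75 min 37 °C dye, 30 min RT | Evaluation: % activation from peak over basal fluorescence ratio, DMSO-to-PEA scaled | Technique: Kinetic Fluo-8 calcium fluorescence | Benchmarks: Low control DMSO, high control PEA (EC100)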
TAAR1 ag confirm: human TAAR1 agonism, confirmed. shares compounds with TAAR1 ag. 2,400 tested, 82% active. activation, % at 3 µM. CHO RD-HGA16 TAAR1, Fluo-8 calcium fluorescence; scaled: DMSO 0%, maximal phenethylamine 100%. AID 651783;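 active = activation above a cutoff set at the run's mean compound activation plus 3 SD, cut at about 39% in these data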
Ga16 nonsel ag: nonselective agonism, TAAR1 counter-screen. shares compounds with TAAR1 ag. CHO-Ga16 parental, Fluo-8 calcium fluorescence; normalized to maximal ATP response, DMSO zero. activation, % at 3 µM. 2,400 tested, 50% active;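 active = activation above the run cutoff, the mean activation over all tested wells plus 3 SD, cut at about 12% in these data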
TAAR1 desensitize: counter-screen for human TAAR1 agonists: agonists that desensitize TAAR1; shares compounds with TAAR1 ag; CHO RD-HGA16 hTAAR1, Fluo-8 calcium, beta-PEA response inhibition; inhibition, % at 3 µM; 2,400 tested, 46% active; AID 651951;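 active = inhibition above the run cutoff, the mean inhibition of all test compounds plus 3 SD, cut at about 49% in these data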;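 also: beta-PEA stimulus applied at its EC80; loss of beta-PEA calcium signal after compound pretreatment read as receptor desensitization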
Ga16 nonsel ant: counter-screen for TAAR1 agonists: nonselective Ga16 antagonists; shares compounds with TAAR1 ag; CHO-Ga16 ATP-induced calcium, Fluo-8 fluorescence; inhibition, % at 3 µM; 2,400 tested, 39% active; AID 651952;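 active = inhibition above the plate's mean compound inhibition plus 3 SD, computed per plate, cut at about 22% in these data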
Numbers stand for hits; . = inactive; / = no result given.

SMILES	CHRM4 agonist	CHRM4 PAM	TAAR1 antag	CHRM4 antagonist	TAAR1 ag	TAAR1 ag confirm	Ga16 nonsel ag	TAAR1 desensitize	Ga16 nonsel ant
CCOC(=O)C(NC(C)=O)(N1CCc2ccccc2C1)C(F)(F)F (stereo unspecified)	.	.	92.5	.	102.8	107.6	.	98.3	.
O=C(CCC(=O)N/N=C/c1ccccc1O)NCc1ccccc1	.	.	.	.	42	57	.	.	.
N#C/C(=C/c1cn[nH]c1-c1cccc(Br)c1)C(=O)O	.	.	.	.	71	112	52	.	.
OCCN(Cc1ccccn1)Cc1ccccn1	.	.	/	.	/	/	/	/	/
Cc1ccc(N2C(=O)c3cccc4c(N)ccc(c34)C2=O)c2cccnc12	.	.	79	.	230	105	126	61	69
C=CCNCCCOc1ccc(C(C)(C)c2ccccc2)cc1	.	.	.	.	61	90	25	64	.
CC(C)(NS(=O)(=O)OCC(Cl)(Cl)Cl)c1ccccc1	.	.	.	.	.	/	/	/	/
COC(=O)C1=C(C)N(Cc2ccccc2C(F)(F)F)C(=NCC2CC2)NC1c1ccc(C(F)(F)F)cc1 (stereo unspecified)	/	/	.	/	.	/	/	/	/
Fc1cc(Cl)ccc1Nc1nc(NCc2ccccc2)nc2ccsc12	.	.	.	.	.	/	/	/	/
CCOC(=O)C1=CCN(S(C)(=O)=O)C1c1ccc(Cl)cc1 (stereo unspecified)	/	/	.	/	.	/	/	/	/
O=S(=O)(NCCc1ccccc1)c1cccc2cccnc12	.	.	.	.	63	78	.	.	.
COc1ccc(NC(=O)N2CCc3ccccc3C2)cc1OC	.	.	.	.	58.9	66.0	.	.	.
O=[N+]([O-])c1ccccc1NC(=S)N/N=C/c1ccc(O)c(O)c1	.	.	.	.	52	84	.	56	.
O=C(N/N=C/c1ccc(OCc2ccc(F)cc2)cc1)c1ccccc1	.	20	.	.	43	.	.	.	.
CS(=O)(=O)c1cc(C(=O)O)cc(NCc2ccccc2)c1Oc1ccccc1	.	.	.	.	.	/	/	/	/
Cc1nc(NC(=O)c2ccccc2)sc1-c1csc(NCCc2ccccc2)n1	.	.	.	.	64	61	21	58	34
C#CCN1CC(COc2ccccc2)Oc2cccc(Oc3ccc(C(C)C)cc3)c2S1(=O)=O (stereo unspecified)	/	/	.	/	.	/	/	/	/
CCn1c2ccccc2c2cc(/C=N/NC(=O)c3ccc(O)cc3)ccc21	.	.	.	.	47	47	.	.	.
COCC(=O)N1C[C@@H](C)[C@@H](OC)CN(C)C(=O)c2ccc(NC(=O)c3cnccn3)cc2OC[C@H]1C	.	.	.	.	.	/	/	/	/
Cc1ccc(Nc2cc(C)c3c(O)cccc3n2)cc1C	.	.	54.1	.	97.9	96.1	28.3	87.4	24.8
O=S(=O)(CC(O)(c1ccccc1)c1ccccc1)CC(O)(c1ccccc1)c1ccccc1	.	.	.	.	.	/	/	/	/
Cc1ccccc1C(=O)N[C@H](C(=O)N1CCC[C@H]1C(=O)NCCc1ccccc1Cl)C(C)C	/	/	71.5	/	57.3	90.9	.	94.6	.
Cc1c(COC(=O)NC(C)C)c(COC(=O)NC(C)C)c2n1CS(=O)(=O)C2	/	/	.	/	.	/	/	/	/
CCCn1c(C(=O)OC)cc2c1ccn2-c1ccc(F)cc1	.	.	.	.	.	/	/	/	/
COc1c2c(cc3c1c(=O)c1ccccc1n3C)OCO2	/	/	.	/	.	/	/	/	/
SMILES	CHRM4 agonist	CHRM4 PAM	TAAR1 antag	CHRM4 antagonist	TAAR1 ag	TAAR1 ag confirm	Ga16 nonsel ag	TAAR1 desensitize	Ga16 nonsel ant
CC(=O)NNC(=S)NC(=O)c1cccc([N+](=O)[O-])c1	.	.	.	.	.	/	/	/	/
CSCCC(c1nc2ccccc2[nH]1)n1c(/C=C/c2ccc(Cl)cc2)nc2ccccc21 (stereo unspecified)	/	/	.	/	.	/	/	/	/
O=C(NCc1ccccc1)[C@H]1CCCN1C(=O)[C@H]1CCCN1C(=O)c1ccccc1	/	/	.	/	.	/	/	/	/
COc1ccc(CNCCC(c2ccccc2)c2ccc3c(c2)OCO3)cc1 (stereo unspecified)	.	.	.	.	60	58	30	62	37
O=C(CN1CCOCC1)Nc1cccc(C(=O)Nc2cccc(C(F)(F)F)c2)c1	.	.	.	.	.	/	/	/	/
COc1ccc(Nc2cc(C)c3c(O)cccc3n2)cc1	.	.	/	.	/	/	.	/	.
CC(=O)NNC(=S)NC(=O)C(c1ccccc1)c1ccccc1	.	.	.	.	49	.	20	.	25
O=C(O)c1ccc(/C=N/Nc2ccc(F)cc2F)cc1	.	.	.	.	88	44	21	.	.
C/C(=N/NC(=O)c1nnn(-c2nonc2N)c1-c1ccccc1)c1ccncc1	.	.	.	.	.	/	/	/	/
COc1ccc(C(=O)NC(=S)NC(C)C)cc1Br	.	.	.	.	.	/	/	/	/
C=CCn1c(N)c(C(=O)Nc2ccc(C)cc2)sc1=S	.	.	.	.	62.1	.	.	.	.
CC1(C)CC(=O)/C(=C(/O)Cc2ccccc2)C(=NCCc2ccccc2)C1	.	.	.	.	56	71	.	.	.
Cc1ccc(NC(=O)c2ccc3nsnc3c2)c(Cl)c1	.	.	.	.	57	.	.	.	.
C=CCNc1cccc2c1S(=O)(=O)N[C@H](C)CO2	/	/	.	/	.	/	/	/	/
